Values after ≈ are worked out from the molar mass of the structure shown.
Tests used:
Format in all cases: functional, cell-based
KB = test: Cytotoxicity against human KB cells after 3 days by sulforhodamine B assay; conditions: 72 h
Procedure, shortened: (§1)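 Freshly trypsinized cells seeded at 5000 per well; compounds added from DMSO-diluted stock. Cells grown in RPMI-1640 with 25 mM HEPES, 0.25% sodium bicarbonate, 10% FBS and 100 μg/mL kanamycin. After three days, attached cells fixed with cold 10% TCA and stained with 0.4% SRB. Bound dye solubilized and absorbance read at 562 nm. EC50 (50% growth reduction) averaged from at least three independent determinations.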

DU-145 = test: Cytotoxicity against human DU145 cells after 3 days by sulforhodamine B assay; conditions: DU-145, 72 h; procedure, shortened: as §1
MCF7 = test: Cytotoxicity against human MCF7 cells after 3 days by sulforhodamine B assay; conditions: MCF7, 72 h; procedure, shortened: as §1
A549 = test: Cytotoxicity against human A549 cells after 3 days by sulforhodamine B assay; conditions: A549, 72 h; procedure, shortened: as §1
PC-3 = test: Cytotoxicity against human PC3 cells after 3 days by sulforhodamine B assay; conditions: PC-3, 72 h; procedure, shortened: as §1
[1] = Cytotoxicity against human KBVIN cells after 3 days by sulforhodamine B assay; conditions: 72 h; procedure, shortened: as §1
HCT-8 = test: Cytotoxicity against human HCT8 cells after 3 days by sulforhodamine B assay; conditions: HCT-8, 72 h; procedure, shortened: as §1

| SMILES | EC50 (KB) | EC50 (DU-145) | EC50 (MCF7) | EC50 (A549) | EC50 (PC-3) | EC50 [1] | EC50 (HCT-8) |
| --- | --- | --- | --- | --- | --- | --- | --- |
| CC(=O)O[C@H]1C(=O)[C@@]2(C)[C@H]([C@H](OC(=O)c3ccccc3)[C@]3(O)C[C@H](OC(=O)[C@H](O)[C@@H](NC(=O)c4ccccc4)c4ccccc4)C(C)=C1C3(C)C)[C@]1(OC(C)=O)CO[C@@H]1C[C@@H]2O [PACLITAXEL] | < 0.005 µg/mL | < 0.005 µg/mL | 0.0072 µg/mL | < 0.005 µg/mL | 0.0097 µg/mL (≈ 0.0114 µM) | 2.16 µg/mL (≈ 2.53 µM) | 0.21 µg/mL |
| COc1cc2ccc3cccc(O)c3c2c(OC)c1O [BULBOPHYLLANTHRIN] | 5.63 µg/mL (≈ 20.8 µM) | 8.29 µg/mL (≈ 30.7 µM) | 3.26 µg/mL | 5.06 µg/mL | 3.38 µg/mL (≈ 12.5 µM) | 6.99 µg/mL (≈ 25.9 µM) | 5.26 µg/mL |
| COc1cc2c(c(OC)c1O)-c1c(O)ccc(O)c1CC2 [CALANHYDROQUINONE A] | 3.47 µg/mL (≈ 12 µM) | 5.84 µg/mL (≈ 20.3 µM) | 2.31 µg/mL | 3.58 µg/mL | 2.52 µg/mL (≈ 8.74 µM) | 5.37 µg/mL (≈ 18.6 µM) | 4.57 µg/mL |
| COc1cc(O)c2c(c1)CCc1ccc(O)c(OC)c1-2 [CALANPHENANTHRENE A] | 11.8 µg/mL (≈ 43.3 µM) | 13.2 µg/mL (≈ 48.5 µM) | 6.52 µg/mL | 7.71 µg/mL | 7.06 µg/mL (≈ 25.9 µM) | 5.48 µg/mL (≈ 20.1 µM) | 6.73 µg/mL |
| COc1cc(O)c(-c2c(O)cc(OC)c3c2CCc2cc(O)ccc2-3)c2c1-c1ccc(O)cc1CC2 | 4.4 µg/mL (≈ 9.12 µM) | 4.11 µg/mL (≈ 8.52 µM) | 3.5 µg/mL | 4.61 µg/mL | 5.37 µg/mL (≈ 11.1 µM) | 3.96 µg/mL (≈ 8.21 µM) | 4.6 µg/mL |
| COc1cc2c(cc1O)CCc1cc(O)cc(OC)c1-2 | 3.9 µg/mL (≈ 14.3 µM) | 5.38 µg/mL (≈ 19.8 µM) | 2.59 µg/mL | 4.24 µg/mL | 2.67 µg/mL (≈ 9.81 µM) | 5.84 µg/mL (≈ 21.4 µM) | 4.55 µg/mL |
| COC1=CC(=O)c2ccc3cc(OC)c(OC)c(O)c3c2C1=O [CALANQUINONE A] | 0.32 µg/mL (≈ 1.02 µM) | 0.34 µg/mL (≈ 1.08 µM) | < 0.02 µg/mL | 0.19 µg/mL | 0.16 µg/mL (≈ 0.509 µM) | 0.45 µg/mL (≈ 1.43 µM) | 0.2 µg/mL |
| COc1cc2c(c(OC)c1O)C1=C(CC2)C(=O)C=CC1=O [CALANQUINONE C] | 2.97 µg/mL (≈ 10.4 µM) | 4.34 µg/mL (≈ 15.2 µM) | 2.12 µg/mL | 3.58 µg/mL | 2.07 µg/mL (≈ 7.23 µM) | 4.68 µg/mL (≈ 16.3 µM) | 4.14 µg/mL |
| COc1c(O)cc2c(c1OC)-c1c(O)ccc(O)c1CC2 [CALANHYDROQUINONE B] | 3.75 µg/mL (≈ 13 µM) | 5.46 µg/mL (≈ 18.9 µM) | 3.28 µg/mL | 4.07 µg/mL | 2.62 µg/mL (≈ 9.09 µM) | 5.24 µg/mL (≈ 18.2 µM) | 5.16 µg/mL |
| COc1cc2c(c(OC)c1OC)-c1c(O)ccc(O)c1CC2 [CALANHYDROQUINONE C] | 2.86 µg/mL (≈ 9.46 µM) | 3.78 µg/mL (≈ 12.5 µM) | 1.7 µg/mL | 2.36 µg/mL | 0.85 µg/mL (≈ 2.81 µM) | 4.73 µg/mL (≈ 15.6 µM) | 3.96 µg/mL |
| COC1=CC(=O)c2ccc3cc(OC)c(OC)cc3c2C1=O [SPHENONE A] | 2.7 µg/mL (≈ 9.05 µM) | – | – | – | – | – | – |
| COc1cc(O)c(-c2c(O)cc(OC)c3c2ccc2cc(O)ccc23)c2c1-c1ccc(O)cc1CC2 [CIRRHOPETALANTHRIN] | – | – | 12.5 µM | 11.2 µM | – | – | 7.3 µM |
| COC1=CC(=O)c2ccc3cc(OC)c(O)c(OC)c3c2C1=O [CALANQUINONE B] | 6.46 µg/mL (≈ 20.6 µM) | 6.45 µg/mL (≈ 20.5 µM) | 1.81 µg/mL | 4.54 µg/mL | 1.55 µg/mL (≈ 4.93 µM) | 13.3 µg/mL (≈ 42.3 µM) | 4.56 µg/mL |
| COc1cc(O)cc2c1-c1ccc(O)cc1CC2 | 3.4 µg/mL (≈ 14 µM) | 4.79 µg/mL (≈ 19.8 µM) | 1.8 µg/mL | 5.05 µg/mL | 2.82 µg/mL (≈ 11.6 µM) | 7.92 µg/mL (≈ 32.7 µM) | 3.84 µg/mL |
| COC1=CC(=O)c2ccc3ccccc3c2C1=O [ANNOQUINONE A] | 0.16 µg/mL (≈ 0.672 µM) | – | – | – | – | – | – |
